CYP2C19 activ = activators of human cytochrome P450 2C19; 96,000 tested, under 10 active; recombinant CYP2C19, luciferin-H EGE luminescence; active compounds read high; 0 = fully inhibited enzyme, 1 = untreated enzyme; P33261; activation factor at 5 µM;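 active = activation factor of at least 2 at 5 µM in the primary screen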;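 note: 0 = wells with 2.5 mM tranylcypromine and 1 = vehicle-only wells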
Cav32 inh = human Cav3.2 channel inhibition, primary screen; O95180; Cav3.2-expressing cells, Fluo-4 calcium fluorescence FDSS; active compounds read low; B-score at 10 µM; 4% of 100,000 active;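 active = single-dose well whose peak fluorescence ratio is a statistical outlier from its plate by either plate-standardised score or position-corrected B-score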
Target sequence (O95180 whole entry, looked up): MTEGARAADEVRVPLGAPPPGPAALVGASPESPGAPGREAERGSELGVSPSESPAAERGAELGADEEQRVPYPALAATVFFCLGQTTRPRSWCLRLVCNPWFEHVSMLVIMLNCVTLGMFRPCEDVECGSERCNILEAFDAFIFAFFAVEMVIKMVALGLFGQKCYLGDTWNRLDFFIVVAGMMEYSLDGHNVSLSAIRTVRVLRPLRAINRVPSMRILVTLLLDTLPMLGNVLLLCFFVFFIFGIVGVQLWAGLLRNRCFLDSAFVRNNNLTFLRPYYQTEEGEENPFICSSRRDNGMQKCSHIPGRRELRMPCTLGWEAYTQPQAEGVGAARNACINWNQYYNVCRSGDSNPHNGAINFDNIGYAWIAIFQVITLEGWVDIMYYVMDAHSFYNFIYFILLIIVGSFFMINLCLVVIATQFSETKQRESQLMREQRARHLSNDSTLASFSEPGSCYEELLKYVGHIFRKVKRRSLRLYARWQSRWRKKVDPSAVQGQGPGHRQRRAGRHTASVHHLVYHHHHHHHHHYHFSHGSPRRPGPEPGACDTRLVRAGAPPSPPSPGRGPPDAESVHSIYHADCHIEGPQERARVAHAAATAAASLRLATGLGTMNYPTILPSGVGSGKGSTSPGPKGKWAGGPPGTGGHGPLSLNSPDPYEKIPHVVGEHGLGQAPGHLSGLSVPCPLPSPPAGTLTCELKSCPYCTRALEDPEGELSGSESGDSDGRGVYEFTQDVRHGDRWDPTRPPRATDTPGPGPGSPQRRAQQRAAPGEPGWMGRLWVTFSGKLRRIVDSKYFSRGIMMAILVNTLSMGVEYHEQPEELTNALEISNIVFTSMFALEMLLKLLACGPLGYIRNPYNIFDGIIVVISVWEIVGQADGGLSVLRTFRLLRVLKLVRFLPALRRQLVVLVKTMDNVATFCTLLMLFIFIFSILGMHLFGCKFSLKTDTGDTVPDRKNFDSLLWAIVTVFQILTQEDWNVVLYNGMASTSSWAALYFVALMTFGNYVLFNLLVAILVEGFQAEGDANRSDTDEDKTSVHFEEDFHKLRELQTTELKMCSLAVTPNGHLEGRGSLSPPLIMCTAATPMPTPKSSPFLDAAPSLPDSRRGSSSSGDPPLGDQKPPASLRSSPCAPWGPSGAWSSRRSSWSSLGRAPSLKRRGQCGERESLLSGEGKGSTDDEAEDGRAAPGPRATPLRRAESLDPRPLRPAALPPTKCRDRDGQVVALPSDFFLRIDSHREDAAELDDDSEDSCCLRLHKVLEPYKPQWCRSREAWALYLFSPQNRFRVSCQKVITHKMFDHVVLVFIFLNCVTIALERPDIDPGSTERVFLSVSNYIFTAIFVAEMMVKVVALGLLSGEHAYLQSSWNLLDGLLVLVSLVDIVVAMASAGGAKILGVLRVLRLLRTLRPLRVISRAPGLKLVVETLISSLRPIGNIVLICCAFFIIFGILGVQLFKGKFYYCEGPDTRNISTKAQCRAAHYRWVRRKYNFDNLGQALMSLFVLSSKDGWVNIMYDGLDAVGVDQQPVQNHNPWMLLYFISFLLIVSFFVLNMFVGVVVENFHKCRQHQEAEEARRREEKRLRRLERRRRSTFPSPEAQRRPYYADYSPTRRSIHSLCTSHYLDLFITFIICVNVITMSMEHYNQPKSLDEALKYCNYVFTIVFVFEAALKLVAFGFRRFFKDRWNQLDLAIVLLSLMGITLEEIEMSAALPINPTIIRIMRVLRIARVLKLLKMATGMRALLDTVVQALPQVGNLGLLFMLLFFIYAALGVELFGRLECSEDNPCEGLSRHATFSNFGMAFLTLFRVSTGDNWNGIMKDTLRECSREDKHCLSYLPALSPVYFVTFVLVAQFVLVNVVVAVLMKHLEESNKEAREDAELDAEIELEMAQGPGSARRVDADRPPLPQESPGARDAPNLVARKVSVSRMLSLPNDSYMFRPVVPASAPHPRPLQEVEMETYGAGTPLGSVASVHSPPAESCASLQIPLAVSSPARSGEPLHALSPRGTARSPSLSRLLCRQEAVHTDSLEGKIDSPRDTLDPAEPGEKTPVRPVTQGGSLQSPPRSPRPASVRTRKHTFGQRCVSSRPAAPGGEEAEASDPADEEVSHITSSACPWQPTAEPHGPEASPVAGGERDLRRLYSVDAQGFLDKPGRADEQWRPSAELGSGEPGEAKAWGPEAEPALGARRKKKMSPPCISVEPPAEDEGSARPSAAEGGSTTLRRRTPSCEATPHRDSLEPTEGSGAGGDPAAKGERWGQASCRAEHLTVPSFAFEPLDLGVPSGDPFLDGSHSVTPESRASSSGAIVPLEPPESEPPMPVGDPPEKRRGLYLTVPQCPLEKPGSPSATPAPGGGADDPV
CYP2C19 inhib = human CYP2C19 inhibition | inhibition, % at 5 µM | P33261 | AID 778 | CYP2C19 Supersomes, luciferin-H EGE luminescence, 30 min | 21% of 96,000 active;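 active = CYP2C19 inhibition above a set limit at 5 µM in the primary screen, cut at about 50% in these data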;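 note: plate controls were negative control wells for no effect and 2.5 mM tranylcypromine positive control for full effect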
Rev-RRE block = inhibitors of HIV-1 Rev-RRE RNA interaction; AID 704; P05866; inhibition, % at 8 µM; 0.79% of 97,000 active; Rev peptide-RRE RNA binding, FRET;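 active = inhibition above the screen-wide mean plus 3 SD, cut at about 35% in these data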;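 note: 0% = median DMSO wells and 100% = median Neomycin B control wells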
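Assay system: Labelled RRE RNA duplex and labelled Rev peptide | Times: 5 min preincubation and 15 min binding, 25 °C | Detection: FRET, ex 480 nm, em 540 and 671 nm | Evaluation: % inhibition of FRET ratio versus controls | Benchmarks: DMSO wells as 0% and neomycin B wells as 100% inhibition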
CYP2C9 inhib = human CYP2C9 inhibition; CYP2C9 Supersomes, luciferin-H conversion, luminescence; inhibition, % at 5 µM; 20% of 96,000 active; P11712; AID 777;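 active = blocking of liver enzyme CYP2C9 beyond about 50% at 5 µM, limit read from the data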
CYP2C9 act = activators of human CYP2C9. 1.4% of 96,000 active. P11712. AID 1024. recombinant CYP2C9, luciferin-H conversion, luminescence; active compounds read high; factor 1 = untreated enzyme, 0 = blocked. activation factor at 5 µM;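 active = activation factor of 2 or more for CYP2C9 at a 5 µM dose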;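 note: 0 = sulfaphenazole-blocked wells and 1 = vehicle-only wells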
Numbers without * were called inactive. Most compounds without a hit are left out; they make up all but 27% or so of the library.

`CCCNC(=O)COC(=O)c1ccc(Cl)c(S(=O)(=O)N2CCCC2)c1` gave CYP2C19 activ 0.6, Cav32 inh 1.1, CYP2C19 inhib 43, Rev-RRE block 4, CYP2C9 inhib 4 and CYP2C9 act 1.
For CCc1nnc(NC(=O)C2CCCN2S(=O)(=O)c2ccc(C)cc2)s1 (configuration not stated) the results were CYP2C19 activ 0.8, Cav32 inh 1.2, CYP2C19 inhib 23, Rev-RRE block -4, CYP2C9 inhib 65* and CYP2C9 act 0.4.
Screening Cc1ccc(NC(=O)c2cc(S(=O)(=O)c3ccccc3)ccc2Cl)cc1 returned CYP2C19 activ 0.6, Cav32 inh -5.4*, CYP2C19 inhib 36, Rev-RRE block 11, CYP2C9 inhib 73* and CYP2C9 act 0.3.
Screening CCn1nc(NS(=O)(=O)c2ccccc2)c2cc3cccc(C)c3nc21 returned CYP2C19 activ 0.9, Cav32 inh -2.6, CYP2C19 inhib 9, Rev-RRE block 9, CYP2C9 inhib 79* and CYP2C9 act 0.2.
For COc1ccc(NC(=O)CSc2nc3c(c(=O)n2-c2ccc(F)cc2)SCC3)cc1 the results were CYP2C19 activ 0.6, Cav32 inh 0.63, CYP2C19 inhib 41, Rev-RRE block 1, CYP2C9 inhib 62* and CYP2C9 act 0.4.
`COc1ccc(CCNC(=O)CSc2cn(Cc3cccc(C)c3)c3ccccc23)cc1OC` gave Cav32 inh -4.3*.
For Cc1cccc(C2CC(c3ccccc3)Nc3nc(N)nn32)c1 (configuration not stated) the results were CYP2C19 activ 0.9, Cav32 inh 0.42, CYP2C19 inhib 10, Rev-RRE block 1, CYP2C9 inhib 9 and CYP2C9 act 0.9.
`C=CCc1c(O)nc(SCC(=O)c2ccccc2)[nH]c1=O` gave CYP2C19 activ 1, Cav32 inh 0.14, CYP2C19 inhib 4, Rev-RRE block 6, CYP2C9 inhib 38 and CYP2C9 act 0.6.
Screening Cc1ccc(-n2c(C)cc(C(=O)CSc3nncs3)c2C)cc1 returned CYP2C19 activ 0, Cav32 inh -1.9, CYP2C19 inhib 100*, CYP2C9 inhib 90* and CYP2C9 act 0.1.
Screening COc1ccc(C2NC(c3ccc(OC)c(OC)c3OC)C(C)C(=O)C2C)c(OC)c1OC (configuration not stated) returned Cav32 inh -1.3 and Rev-RRE block 2.
`CCOC(=O)Cc1nnc(Nc2cccc(O)c2)c2ccccc12` gave CYP2C19 activ 0.8, Cav32 inh 0.58, CYP2C19 inhib 22, Rev-RRE block 6, CYP2C9 inhib -12 and CYP2C9 act 1.1.
For COC(=O)c1cc2oc(C)cc2n1CC(=O)Nc1cc(C)cc(C)c1 the results were CYP2C19 activ 1.1, Cav32 inh -0.75, CYP2C19 inhib -11, Rev-RRE block 0, CYP2C9 inhib 4 and CYP2C9 act 1.
`Cc1ccc(C(=O)Oc2ccccc2N2C(=O)C3CCC(C)CC3C2=O)cc1` (configuration not stated) gave CYP2C19 activ 0.5, Cav32 inh -3.3, CYP2C19 inhib 54*, Rev-RRE block 2, CYP2C9 inhib 58* and CYP2C9 act 0.4.
For O=c1c2ccccc2cnn1-c1ccc2ccccc2c1 the results were CYP2C19 activ 1, Cav32 inh -0.91, CYP2C19 inhib 2, Rev-RRE block 2, CYP2C9 inhib 3 and CYP2C9 act 1.
For Cc1ccc(NC(=O)CSc2nc3c(c(=O)[nH]2)CCC3)cc1C the results were CYP2C19 activ 0.8, Cav32 inh 0.46, CYP2C19 inhib 19, Rev-RRE block 11, CYP2C9 inhib 51* and CYP2C9 act 0.5.
O=C(COc1cccc2cccnc12)N/N=C1\SCC(=O)N1Cc1ccccc1 was read as CYP2C19 activ 0.9, Cav32 inh 1.7, CYP2C19 inhib 14, Rev-RRE block 3, CYP2C9 inhib 7 and CYP2C9 act 0.9.
